Measured values reported in ChEMBL document CHEMBL4715924, “Virtual Screening Approach to Identifying a Novel and Tractable Series of Pseudomonas aeruginosa Elastase Inhibitors” (ACS Med Chem Lett, 2021).

Assays:
[1] = Inhibition of Pseudomonas aeruginosa LasB using Abz-Ala-Gly-Leu-Ala-p-Nitro-Benzyl-Amide as substrate measured for every 60 sec for 30 mins by UV-fluorescence based assay
Outline: (§1)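 Purified LasB enzyme in a fluorometric inhibition assay adapted from a published method. Compounds were screened at a single concentration of 30 μM (follow-ups in duplicate), and selected compounds were retested over 0.4–200 μM in dose–response. A modified version added 0.01% Triton X-100 to the assay buffer.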

[2] = biological target: T1, Angiotensin-converting enzyme (Oryctolagus cuniculus, UniProt P12822); test: Inhibition of rabbit ACE using Abz-FRK(DNP)-P as substrate measured for every 30 sec for 5 mins by UV-fluorescence based assay
T1 sequence (P12822 whole entry): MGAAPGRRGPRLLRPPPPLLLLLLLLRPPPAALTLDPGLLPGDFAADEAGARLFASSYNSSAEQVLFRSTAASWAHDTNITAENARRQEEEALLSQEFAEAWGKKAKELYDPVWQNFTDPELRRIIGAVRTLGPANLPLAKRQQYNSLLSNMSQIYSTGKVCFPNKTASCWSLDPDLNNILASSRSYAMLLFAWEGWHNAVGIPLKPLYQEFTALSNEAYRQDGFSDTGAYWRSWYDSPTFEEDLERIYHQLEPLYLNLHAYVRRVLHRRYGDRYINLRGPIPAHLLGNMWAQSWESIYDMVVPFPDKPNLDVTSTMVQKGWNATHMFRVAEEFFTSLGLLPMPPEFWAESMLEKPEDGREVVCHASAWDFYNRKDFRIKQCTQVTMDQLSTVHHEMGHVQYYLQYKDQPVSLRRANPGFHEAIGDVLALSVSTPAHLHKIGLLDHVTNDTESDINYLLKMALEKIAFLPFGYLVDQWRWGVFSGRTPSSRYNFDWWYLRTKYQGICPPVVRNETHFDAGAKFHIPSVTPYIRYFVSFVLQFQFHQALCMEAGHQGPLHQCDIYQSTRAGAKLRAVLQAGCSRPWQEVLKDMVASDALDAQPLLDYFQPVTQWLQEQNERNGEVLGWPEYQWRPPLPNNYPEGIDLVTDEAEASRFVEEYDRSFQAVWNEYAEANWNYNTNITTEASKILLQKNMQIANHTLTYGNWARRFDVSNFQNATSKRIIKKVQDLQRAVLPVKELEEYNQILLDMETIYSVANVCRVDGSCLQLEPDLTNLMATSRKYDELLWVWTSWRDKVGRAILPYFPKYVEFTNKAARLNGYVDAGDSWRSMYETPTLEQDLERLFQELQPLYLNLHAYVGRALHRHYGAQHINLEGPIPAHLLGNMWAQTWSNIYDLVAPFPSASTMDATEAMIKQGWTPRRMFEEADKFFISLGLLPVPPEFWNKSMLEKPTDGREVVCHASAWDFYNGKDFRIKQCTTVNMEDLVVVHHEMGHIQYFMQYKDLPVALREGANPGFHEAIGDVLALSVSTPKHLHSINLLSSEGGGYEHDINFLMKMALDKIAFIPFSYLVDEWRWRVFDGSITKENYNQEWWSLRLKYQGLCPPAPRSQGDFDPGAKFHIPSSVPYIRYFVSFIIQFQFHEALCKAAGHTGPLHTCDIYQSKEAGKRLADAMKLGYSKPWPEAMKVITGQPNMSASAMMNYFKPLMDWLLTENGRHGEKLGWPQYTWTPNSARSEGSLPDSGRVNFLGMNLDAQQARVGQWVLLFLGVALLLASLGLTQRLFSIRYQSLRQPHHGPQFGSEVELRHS

[3] = system: Pseudomonas aeruginosa PAO1; test: Inhibition of Pseudomonas aeruginosa PAO1 LasB using ECR as substrate assessed as reduction in elastin hydrolysis at 50 uM incubated for 16 hrs by congo-red dye based spectrophotometry relative to control
Outline: (§2)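 The enzyme source was LasB secreted into P. aeruginosa culture supernatant, with elastin congo-red as substrate. Elastin degradation releases congo-red dye into the supernatant, which is quantified spectrophotometrically.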

[4] = system: Pseudomonas aeruginosa PAO1; test: Inhibition of Pseudomonas aeruginosa PAO1 LasB using ECR as substrate assessed as reduction in elastin hydrolysis at 25 uM incubated for 16 hrs by congo-red dye based spectrophotometry relative to control; outline: as §2
[5] = system: ACE (off-target) relative to Pseudomonas aeruginosa PAO1 LasB; test: Selectivity index, ratio of Ki for rabbit ACE to Ki for Pseudomonas aeruginosa PAO1 LasB; assay type: toxicity; settings: read-out: Ratio Ki
[6] = biological target: Collagenase 3 (Homo sapiens, UniProt P45452); test: Inhibition of human MMP13
[7] = biological target: 72 kDa type IV collagenase (Homo sapiens, UniProt P08253); test: Inhibition of human MMP2
[8] = biological target: T2, Interstitial collagenase (Homo sapiens, UniProt P03956); test: Inhibition of human MMP1
T2 sequence (P03956 whole entry): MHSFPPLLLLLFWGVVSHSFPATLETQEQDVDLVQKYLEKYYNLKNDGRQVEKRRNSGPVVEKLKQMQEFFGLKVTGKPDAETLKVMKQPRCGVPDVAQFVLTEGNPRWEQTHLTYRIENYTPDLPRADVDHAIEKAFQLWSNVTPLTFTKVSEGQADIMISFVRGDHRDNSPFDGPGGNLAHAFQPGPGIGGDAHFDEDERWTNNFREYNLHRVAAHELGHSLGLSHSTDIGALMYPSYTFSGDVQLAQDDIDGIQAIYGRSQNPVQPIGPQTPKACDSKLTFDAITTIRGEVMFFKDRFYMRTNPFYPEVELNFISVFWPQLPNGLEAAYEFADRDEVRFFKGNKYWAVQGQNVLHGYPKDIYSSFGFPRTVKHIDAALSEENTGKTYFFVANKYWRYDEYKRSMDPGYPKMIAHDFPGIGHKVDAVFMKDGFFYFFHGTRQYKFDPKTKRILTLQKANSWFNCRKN

[9] = Inhibition of Pseudomonas aeruginosa LasB using Abz-Ala-Gly-Leu-Ala-p-Nitro-Benzyl-Amide as substrate by micro-titer based fluorimetric assay; outline: as §1

Chain of 72 kDa type IV collagenase (P08253 whole entry): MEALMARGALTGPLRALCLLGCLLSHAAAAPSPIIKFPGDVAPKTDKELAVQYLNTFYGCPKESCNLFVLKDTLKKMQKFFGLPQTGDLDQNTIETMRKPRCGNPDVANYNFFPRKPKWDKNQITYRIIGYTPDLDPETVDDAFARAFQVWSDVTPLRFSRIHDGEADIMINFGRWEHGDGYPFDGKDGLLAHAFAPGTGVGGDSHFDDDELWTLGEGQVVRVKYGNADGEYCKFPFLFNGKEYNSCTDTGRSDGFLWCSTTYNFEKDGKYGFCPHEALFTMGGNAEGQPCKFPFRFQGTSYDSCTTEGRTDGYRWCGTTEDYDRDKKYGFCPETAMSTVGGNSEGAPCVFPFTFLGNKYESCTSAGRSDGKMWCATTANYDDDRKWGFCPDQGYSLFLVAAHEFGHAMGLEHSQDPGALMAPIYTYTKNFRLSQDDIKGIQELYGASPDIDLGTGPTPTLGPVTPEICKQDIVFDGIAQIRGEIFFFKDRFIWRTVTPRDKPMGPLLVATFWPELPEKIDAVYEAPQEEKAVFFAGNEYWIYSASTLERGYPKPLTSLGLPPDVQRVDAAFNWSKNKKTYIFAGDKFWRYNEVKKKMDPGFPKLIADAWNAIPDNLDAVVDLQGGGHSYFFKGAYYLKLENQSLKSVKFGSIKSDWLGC

## O=C(O)CC1(C(=O)NCc2cc3ccccc3s2)Cc2ccccc2C1
[1]
  Ki: 0.62 µM
[2]
  Ki: > 57 µM
[3]
  inhibition: 57%
[4]
  inhibition: 47%

## O=C(O)CC1(C(=O)NCc2cc3ccccc3o2)Cc2ccccc2C1
[1]
  Ki: 1.4 µM
[2]
  Ki: > 57 µM
[3]
  inhibition: 54%
[4]
  inhibition: 45%

## Cc1ccc2oc(CNC(=O)CC3(C(=O)O)Cc4ccccc4C3)cc2c1
[1]
  Ki: > 92 µM
[2]
  Ki: > 57 µM
[3]
  inhibition: 2%

## Cc1ccc2oc(CNC(=O)C3(CC(=O)O)Cc4ccccc4C3)cc2c1
[1]
  Ki: 0.45 µM
[2]
  Ki: > 57 µM
[3]
  inhibition: 60%

## O=C(O)CC1(C(=O)NCc2cc3ccccc3[nH]2)Cc2ccccc2C1
[1]
  Ki: 1.08 µM
[2]
  Ki: > 57 µM
[3]
  inhibition: 49%
[4]
  inhibition: 35%

## O=C(O)CC1(C(=O)NCCc2cc3ccccc3s2)Cc2ccccc2C1
[1]
  Ki: 4.85 µM
[2]
  Ki: 40.6 µM
[3]
  inhibition: 28%
[4]
  inhibition: 18%

## O=C(O)CC1(C(=O)NCc2nc3ccccc3s2)Cc2ccccc2C1
[5]
  selectivity ratio: > 356
[1]
  Ki: 0.16 µM
[2]
  Ki: > 57 µM
[6]
  IC50: > 10 µM
[7]
  IC50: > 10 µM
[3]
  inhibition: 79%
[8]
  IC50: > 10 µM
[4]
  inhibition: 69%

## O=C(O)CC1(C(=O)NCc2c[nH]c3ccccc23)Cc2ccccc2C1
[1]
  Ki: 3.54 µM
[2]
  Ki: > 57 µM
[3]
  inhibition: 35%
[4]
  inhibition: 23%

## O=C(O)CC1(C(=O)NCCc2nc3ccccc3s2)Cc2ccccc2C1
[1]
  Ki: 10.5 µM
[2]
  Ki: > 57 µM
[3]
  inhibition: 21%
[4]
  inhibition: 11%

## O=C(O)CC1(C(=O)NCCc2cc3ccccc3[nH]2)Cc2ccccc2C1
[1]
  Ki: 4.34 µM
[2]
  Ki: > 57 µM
[3]
  inhibition: 25%
[4]
  inhibition: 18%

## C[C@H](NC(=O)C1(CC(=O)O)Cc2ccccc2C1)c1cc2ccccc2o1
[1]
  Ki: 3.21 µM
[2]
  Ki: > 57 µM
[3]
  inhibition: 47%
[4]
  inhibition: 37%

## O=C(O)CC1(C(=O)NCc2nccs2)Cc2ccccc2C1
[1]
  Ki: 0.61 µM
[2]
  Ki: > 57 µM
[3]
  inhibition: 65%
[4]
  inhibition: 55%

## O=C(O)CC1(C(=O)NCc2ccc3ccccc3n2)Cc2ccccc2C1
[1]
  Ki: 0.61 µM
[2]
  Ki: > 57 µM
[3]
  inhibition: 63%

## Cc1ccccc1OCC(=O)N(CCC(=O)O)Cc1cccc(F)c1F
[1]
  Ki: 6.87 µM
[2]
  Ki: > 57 µM

## Cn1c(CNC(=O)C2(CC(=O)O)Cc3ccccc3C2)nc2ccccc21
[1]
  Ki: 12.5 µM
[2]
  Ki: 18 µM
[3]
  inhibition: 32%
[4]
  inhibition: 21%

## Cn1c(CNC(=O)C2(CC(=O)O)Cc3ccccc3C2)cc2ccccc21
[1]
  Ki: 0.69 µM
[2]
  Ki: > 57 µM
[3]
  inhibition: 60%
[4]
  inhibition: 51%

## Cn1cc(CNC(=O)CC2(C(=O)O)Cc3ccccc3C2)cn1
[1]
  Ki: > 92 µM
[2]
  Ki: > 57 µM
[3]
  inhibition: 8%

## O=C(O)CC1(C(=O)NCc2nc(-c3ccccc3)cs2)Cc2ccccc2C1
[5]
  selectivity ratio: > 356
[1]
  Ki: 0.12 µM
[2]
  Ki: > 57 µM
[6]
  IC50: > 10 µM
[7]
  IC50: > 10 µM
[3]
  inhibition: 76%
[8]
  IC50: > 10 µM
[4]
  inhibition: 68%

## NC(=O)[C@H](Cc1ccc(O)cc1)NC(=O)[C@H](Cc1ccccc1)NC(=O)CS
[9]
  Ki: 0.041 µM

## O=C(O)CC1(C(=O)NCc2ncc(-c3ccccc3)s2)Cc2ccccc2C1
[1]
  Ki: 1.19 µM
[2]
  Ki: > 57 µM
[3]
  inhibition: 54%
[4]
  inhibition: 42%

## Cn1cc(CNC(=O)C2(CC(=O)O)Cc3ccccc3C2)cn1
[1]
  Ki: 4.04 µM
[2]
  Ki: > 57 µM
[3]
  inhibition: 42%

## O=C(O)CC1(C(=O)NCc2coc3ccccc23)Cc2ccccc2C1
[1]
  Ki: 1.9 µM
[2]
  Ki: 31.3 µM
[3]
  inhibition: 51%
[4]
  inhibition: 41%

## CC(NC(=O)CC1(C(=O)O)Cc2ccccc2C1)c1cc2ccccc2o1 (racemic)
[1]
  Ki: 14.8 µM
[2]
  Ki: > 57 µM
[3]
  inhibition: 22%

## O=C(CC1(C(=O)O)Cc2ccccc2C1)NCc1ccc2ccccc2n1
[1]
  Ki: 76.2 µM
[3]
  inhibition: 7%

## Cc1cc(Br)ccc1C(=O)NC1=NC(=O)CN1
[1]
  Ki: 18.1 µM
[2]
  Ki: > 57 µM

## O=C(O)CC1(C(=O)NCc2ccccc2)Cc2ccccc2C1
[1]
  Ki: 1.75 µM
[2]
  Ki: > 57 µM
[3]
  inhibition: 54%
[4]
  inhibition: 43%

## C[C@@H](NC(=O)C1(CC(=O)O)Cc2ccccc2C1)c1cc2ccccc2o1
[1]
  Ki: 2.27 µM
[2]
  Ki: > 57 µM
[3]
  inhibition: 44%
[4]
  inhibition: 33%

## O=C(O)CC1(C(=O)NCCc2cc3ccccc3o2)Cc2ccccc2C1
[1]
  Ki: 5.66 µM
[2]
  Ki: > 57 µM
[3]
  inhibition: 25%
[4]
  inhibition: 16%

## O=C(O)CC1(C(=O)NCc2nc3ccccc3[nH]2)Cc2ccccc2C1
[1]
  Ki: 21.5 µM
[2]
  Ki: > 57 µM
[3]
  inhibition: 20%
[4]
  inhibition: 11%

## O=C(O)CC1(C(=O)NCCc2nc3ccccc3[nH]2)Cc2ccccc2C1
[1]
  Ki: 13.6 µM
[2]
  Ki: > 57 µM
[3]
  inhibition: 18%
[4]
  inhibition: 11%
